Laboratory results from ChEMBL document CHEMBL1122284, “Aromatic retinoic acid analogues. 2. Synthesis and pharmacological activity” (1983).

Columns and labels:
[1] = tested on: Cricetinae gen. sp.; assay: Relative potency with respect to retinoic acid in hamster tracheal organ culture assay (TOC); type: functional, Cricetulus griseus, Trachea
[2] = tested on: Cricetinae gen. sp.; assay: Total cultures(14) versus active (4) at 10e-8 M conc. in hamster tracheal organ culture assay (TOC); type: functional, Trachea
Method in brief: (§1)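 Tracheas from Syrian golden hamsters kept on a vitamin A deficient diet from birth to 30–32 days old. Cultured serum-free (CMRL 1066 with insulin, hydrocortisone, glutamine, antibiotics), one explant per dish, 50% O2/45% N2/5% CO2, 36 °C, rocked. 3 days without retinoid, then 7 days with retinoid, medium renewed three times. Histology on day 10. Active means keratin/keratohyaline granules absent. Usually duplicate, 6–7 tracheas per concentration.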

[3] = biological target: T1, Ornithine decarboxylase (Mus musculus) (UniProt P00860); assay: Percent inhibition of the induction of ornithine decarboxylase at 1.7 nmol in mouse dorsal epidermis (ODC assay); type: functional
T1 sequence (whole entry): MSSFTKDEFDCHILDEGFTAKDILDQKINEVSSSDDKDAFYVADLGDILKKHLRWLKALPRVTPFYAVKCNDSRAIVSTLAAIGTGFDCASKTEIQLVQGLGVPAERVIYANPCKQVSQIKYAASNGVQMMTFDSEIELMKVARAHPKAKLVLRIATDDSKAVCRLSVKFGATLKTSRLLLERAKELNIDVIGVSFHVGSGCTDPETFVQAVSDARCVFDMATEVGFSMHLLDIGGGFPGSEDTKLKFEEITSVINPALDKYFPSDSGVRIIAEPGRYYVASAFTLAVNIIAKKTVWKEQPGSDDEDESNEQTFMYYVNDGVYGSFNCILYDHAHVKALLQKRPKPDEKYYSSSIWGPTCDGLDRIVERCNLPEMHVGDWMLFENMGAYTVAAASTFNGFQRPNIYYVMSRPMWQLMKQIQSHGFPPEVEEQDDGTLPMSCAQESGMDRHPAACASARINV

[4] = biological target: T1, Ornithine decarboxylase (Mus musculus); assay: Percent inhibition of the induction of ornithine decarboxylase at 17 nmol dose in mouse dorsal epidermis (ODC assay); type: functional
[5] = tested on: Cricetinae gen. sp.; assay: Total cultures(6) versus active (1) at 10e-10 M conc. in hamster tracheal organ culture assay (TOC); type: functional, Trachea; method in brief: as §1
[6] = tested on: Cricetinae gen. sp.; assay: ED50 of retinoid required to effect reversal of keratinization; type: functional; method in brief: as §1
[7] = tested on: Cricetinae gen. sp.; assay: Total cultures(12) versus active (3) at 10e-9 M conc. in hamster tracheal organ culture assay (TOC); type: functional, Trachea; method in brief: as §1
[8] = tested on: Cricetinae gen. sp.; assay: Total cultures(15) versus active (15) at 10e-8 M conc. in hamster tracheal organ culture assay (TOC); type: functional, Trachea; method in brief: as §1
[9] = tested on: Cricetinae gen. sp.; assay: Total cultures(15) versus active (7) at 10e-10 M conc. in hamster tracheal organ culture assay (TOC); type: functional, Trachea; method in brief: as §1
[10] = tested on: Cricetinae gen. sp.; assay: Total cultures(15) versus active (14) at 10e-9 M conc. in hamster tracheal organ culture assay (TOC); type: functional, Trachea; method in brief: as §1
[11] = tested on: Cricetinae gen. sp.; assay: Total cultures (1)versus active(6) at 10e-11 M conc. in hamster tracheal organ culture assay (TOC); type: functional, Trachea; method in brief: as §1
[12] = tested on: Cricetinae gen. sp.; assay: Total cultures(11) versus active(13) at 10e-9 M conc. in hamster tracheal organ culture assay (TOC); type: functional, Trachea; method in brief: as §1
[13] = tested on: Cricetinae gen. sp.; assay: Total cultures(9) versus active(14) at 10e-10 M conc. in hamster tracheal organ culture assay (TOC); type: functional, Trachea; method in brief: as §1
[14] = tested on: Cricetinae gen. sp.; assay: Total cultures(6) versus active(6) at 10e-8 M conc. in hamster tracheal organ culture assay (TOC); type: functional, Trachea; method in brief: as §1
[15] = tested on: Cricetinae gen. sp.; assay: Total cultures(13) versus active (11) at 10e-8 M conc. in hamster tracheal organ culture assay (TOC); type: functional, Trachea; method in brief: as §1
[16] = tested on: Cricetinae gen. sp.; assay: Total cultures(14) versus active (5) at 10e-10 M conc. in hamster tracheal organ culture assay (TOC); type: functional, Trachea; method in brief: as §1
[17] = tested on: Cricetinae gen. sp.; assay: Total cultures(14) versus active (6) at 10e-9 M conc. in hamster tracheal organ culture assay (TOC); type: functional, Trachea; method in brief: as §1
[18] = tested on: Cricetinae gen. sp.; assay: Total cultures (14) versus active (4) at 10e-10 M conc. in hamster tracheal organ culture assay (TOC); type: functional, Trachea; method in brief: as §1
[19] = tested on: Cricetinae gen. sp.; assay: Total cultures(7) versus active (7) at 10e-8 M conc. in hamster tracheal organ culture assay (TOC); type: functional, Trachea; method in brief: as §1
[20] = tested on: Cricetinae gen. sp.; assay: Total cultures (14) versus active (8) at 10e-9 M conc. in hamster tracheal organ culture assay (TOC); type: functional, Trachea; method in brief: as §1
[21] = tested on: Cricetinae gen. sp.; assay: Total cultures(1) versus active (13)at 10e-9 M conc. in hamster tracheal organ culture assay (TOC); type: functional, Trachea; method in brief: as §1
[22] = tested on: Cricetinae gen. sp.; assay: Total cultures(0) versus active(12)at 10e-10 M conc. in hamster tracheal organ culture assay (TOC); type: functional, Trachea; method in brief: as §1
[23] = tested on: Cricetinae gen. sp.; assay: Total cultures(2) versus active(12) at 10e-8 M conc. in hamster tracheal organ culture assay (TOC); type: functional, Trachea; method in brief: as §1
[24] = biological target: T1, Ornithine decarboxylase (Mus musculus); assay: Percent inhibition of the induction of ornithine decarboxylase in mouse dorsal epidermis (ODC assay); type: functional
[25] = tested on: Cricetinae gen. sp.; assay: Total cultures(13) versus active (8) at 10e-10 M conc. in hamster tracheal organ culture assay (TOC); type: functional, Trachea; method in brief: as §1
[26] = tested on: Cricetinae gen. sp.; assay: Total cultures(6) versus active (2) at 10e-11 M conc. in hamster tracheal organ culture assay (TOC); type: functional, Trachea; method in brief: as §1
[27] = tested on: Cricetinae gen. sp.; assay: Total cultures(12) versus active (10) at 10e-9 M conc. in hamster tracheal organ culture assay (TOC); type: functional, Trachea; method in brief: as §1
[28] = tested on: Cricetinae gen. sp.; assay: Total cultures(5) versus active(13) at 10e-10 M conc. in hamster tracheal organ culture assay (TOC); type: functional, Trachea; method in brief: as §1
[29] = tested on: Cricetinae gen. sp.; assay: Total cultures(12) versus active(13) at 10e-9 M conc. in hamster tracheal organ culture assay (TOC); type: functional, Trachea; method in brief: as §1
[30] = tested on: Cricetinae gen. sp.; assay: Total cultures(13) versus active(13) at 10e-8 M conc. in hamster tracheal organ culture assay (TOC); type: functional, Trachea; method in brief: as §1

Structure (SMILES)	inhibition of control [3]	inhibition of control [4]	Relative activity [1]	ED50 [6]	other results
CCOC(=O)c1ccc(/C=C(C)/C=C/C2=C(C)CCCC2(C)C)o1	9%	9%	<<0.1	0.02 nM	Active/total cultures [2]: 29%; Active/total cultures [5]: 17%; Active/total cultures [7]: 25%
CC1=C(/C=C/C(C)=C/c2ccc(C(=O)O)s2)C(C)(C)CCC1	42%	67%	2	0.02 nM	Active/total cultures [8]: 100%; Active/total cultures [9]: 47%; Active/total cultures [10]: 93%
CCOC(=O)c1ccc(/C=C(C)\C=C\C2=C(C)CCCC2(C)C)s1	35%	76%	0.3	0.02 nM	Active/total cultures [15]: 85%; Active/total cultures [16]: 36%; Active/total cultures [17]: 43%
CCOC(=O)c1ccc(/C(F)=C(C)\C=C\C2=C(C)CCCC2(C)C)cc1		16%	<0.1	0.02 nM	Active/total cultures [21]: 8%; Active/total cultures [22]: 0%; Active/total cultures [23]: 17%; inhibition of control [24]: 5%
CC1=C(/C=C/C(C)=C(\F)c2ccc(C(=O)O)cc2)C(C)(C)CCC1	70%	80%	3	0.02 nM	Active/total cultures [28]: 38%; Active/total cultures [29]: 92%; Active/total cultures [30]: 100%

Further lines, with some results ahead:

inhibition of control [3]	inhibition of control [4]	Structure (SMILES)	Relative activity [1]	ED50 [6]	other results
8%	46%	CCOC(=O)c1ccc(/C=C(C)/C=C/C2=C(C)CCCC2(C)C)c(F)c1	5	0.006 nM	Active/total cultures [11]: 17%; Active/total cultures [12]: 85%; Active/total cultures [13]: 64%; Active/total cultures [14]: 100%
29%	60%	CCOC(=O)c1ccc(/C=C(C)/C=C/C2=C(C)CCCC2(C)C)cn1	0.4	0.008 nM	Active/total cultures [18]: 29%; Active/total cultures [19]: 100%; Active/total cultures [20]: 57%
21%	39%	CCOC(=O)c1ccc(/C=C(C)/C=C/C2=C(C)CCCC2(C)C)c(OC)c1	5	0.006 nM	Active/total cultures [25]: 62%; Active/total cultures [26]: 33%; Active/total cultures [27]: 83%; Active/total cultures [19]: 100%
